ChEMBL document CHEMBL4706631, “Potent and Selective Mitogen-Activated Protein Kinase Kinase 1/2 (MEK1/2) Heterobifunctional Small-molecule Degraders” (J Med Chem, 2020)
Activity calls are given as the source filed them. No cut-off for these calls is given here.

Assays:
HT-29 [1] = test: Inhibition of colony formation in human HT-29 cells at 10 to 100 nM incubated for 10 days by crystal violet staining based assay; format: functional, cell-based; details: dose 10-100 nM, time 10.0 day
Method in brief: (§1)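 HT-29 clonogenic assay: cells were exposed to compounds for 10 days, then fixed and stained with crystal violet. Two independent experiments.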

HT-29 [2] = test: Inhibition of ERK phosphorylation in human HT-29 cells pre-incubated with MLN4924 for 2 hrs followed by compound addition at 0.1 uM and further incubated for 8 hrs by Western blot analysis; format: cell-based
HT-29 [3] = test: Inhibition of ERK phosphorylation in human HT-29 cells pre-incubated with MG-132 for 2 hrs followed by compound addition at 0.1 uM and further incubated for 8 hrs by Western blot analysis; format: cell-based
NCI-H3122 [4] = test: Antiproliferative activity against human NCI-H3122 cells at 0.014 to 3.33 uM incubated for 3 days by WST8 assay; format: functional, cell-based; details: dose 0.014-3.33 µM, time 3.0 day
Method in brief: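 NCI-H3122 cells were exposed to serial compound dilutions for 3 days, with WST-8 live-cell readout. Each concentration was run in triplicate. Student's t-test per concentration versus DMSO.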

[5] = Toxicity in Swiss albino mouse assessed as induction of adverse events at 50 mg/kg, ip administered as single dose and measured up to 8 hrs; format: organism-based; details: in vivo
SK-MEL-28 [6] = test: Inhibition of ERK phosphorylation in human SK-MEL-28 cells at 0.0001 to 3 uM incubated for 24 hrs by Western blot analysis; format: cell-based; details: dose 0.0001-3 µM
[7] = Toxicity in Swiss albino mouse assessed as effect on clinical signs at 50 mg/kg, ip administered as single dose and measured up to 8 hrs; format: organism-based; details: in vivo
NCI-H3122 [8] = test: Inhibition of ERK phosphorylation in human NCI-H3122 cells at 0.3 to 3 uM and incubated for 24 hrs by Western blot analysis; format: cell-based; details: dose 0.3-3 µM
Method in brief: (§2)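 H3122 and SU-DHL-1 cells were treated with compounds, and MEK1/2, pMEK and pERK were assessed by Western blot of lysates.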

[9] = Drug level in Swiss albino mouse plasma at 50 mg/kg, ip administered as single dose and measured up to 8 hrs by LC-MS/MS analysis; format: ADME, organism-based; details: in vivo
HT-29 [10] = test: Inhibition of ERK phosphorylation in human HT-29 cells incubated for 24 hrs by Western blot analysis; format: cell-based
HT-29 [11] = test: Inhibition of ERK phosphorylation in human HT-29 cells pre-incubated for 2 hrs followed by compound addition at 0.1 uM and further incubated for 8 hrs by Western blot analysis
HT-29 [12] = test: Inhibition of ERK phosphorylation in human HT-29 cells pre-incubated with VH032 for 2 hrs followed by compound addition at 0.1 uM and further incubated for 8 hrs by Western blot analysis; format: cell-based
[13] = Toxicity in Swiss albino mouse assessed as drug tolerability at 50 mg/kg, ip administered as single dose and measured up to 8 hrs; format: organism-based; details: in vivo
SU-DHL-1 [14] = test: Inhibition of ERK phosphorylation in human SU-DHL-1 cells at 0.3 to 3 uM and incubated for 24 hrs by Western blot analysis; format: cell-based; details: dose 0.3-3 µM; method in brief: as §2
HT-29 [15] = test: Inhibition of ERK phosphorylation in human HT-29 cells pre-incubated with PD0325901 for 2 hrs followed by compound addition at 0.1 uM and further incubated for 8 hrs by Western blot analysis; format: cell-based
HT-29 [16] = test: Antiproliferative activity against human HT-29 cells at 0.00017 to 10 uM in presence of 400 nM ZSTK474 incubated for 3 days by WST-8 assay; format: functional, cell-based; details: dose 0.00017-10 µM, time 3.0 day
Method in brief: (§3)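 Cells grown in DMEM, RPMI-1640 or EMEM with 10% FBS and penicillin/streptomycin. They were exposed for 3 days to a dilution series of degrader combined with fixed PLX4032 (100 nM) or ZSTK474 (400 nM). Live-cell signal was read by WST-8. Triplicate points, mean ± SD of three independent experiments. Student's t-test per concentration versus DMSO.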

HT-29 [17] = test: Antiproliferative activity against human HT-29 cells at 0.00017 to 10 uM in presence of 100 nM PLX4032 incubated for 3 days by WST-8 assay; format: functional, cell-based; details: dose 0.00017-10 µM, time 3.0 day; method in brief: as §3
SK-MEL-28 [18] = test: Antiproliferative activity against human SK-MEL-28 cells at 0.00017 to 10 uM in presence of 400 nM ZSTK474 incubated for 3 days by WST-8 assay; format: functional, cell-based; details: dose 0.00017-10 µM, time 3.0 day; method in brief: as §3
SK-MEL-28 [19] = test: Antiproliferative activity against human SK-MEL-28 cells at 0.00017 to 10 uM in presence of 100 nM PLX4032 incubated for 3 days by WST-8 assay; format: functional, cell-based; details: dose 0.00017-10 µM, time 3.0 day; method in brief: as §3
HT-29 [20] = test: Inhibition of ERK phosphorylation in human HT-29 cells at 0.3 to 3 uM incubated for 24 hrs by Western blot analysis; format: cell-based; details: dose 0.3-3 µM
HT-29 [21] = test: Effect on global proteome expression in human HT-29 cells at 0.1 uM incubated for 8 hrs by mass spectrometry analysis based global proteome analysis; format: functional, cell-based
Method in brief: (§4)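 HT-29 cells were treated 8 h (0.1% DMSO vehicle) and then lysed in 8 M urea/100 mM Tris pH 8.0 with sonication. Proteins were reduced with 5 mM DTT, alkylated with 15 mM IAA and digested overnight with trypsin (1:100). Peptides were analysed on a 130 min nanoLC gradient by Q Exactive HF-X data-dependent MS (top-20 HCD). Run in duplicate.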

HT-29 [22] = test: Inhibition of colony formation in human HT-29 cells at 30 to 300 nM incubated for 10 days by crystal violet staining based assay; format: functional, cell-based; details: dose 30-300 nM, time 10.0 day; method in brief: as §1
HT-29 [23] = test: Effect on global proteome expression in human HT-29 cells at 0.3 uM incubated for 8 hrs by mass spectrometry analysis based global proteome analysis; format: functional, cell-based; method in brief: as §4
HT-29 [24] = test: Inhibition of ERK phosphorylation in human HT-29 cells pre-incubated with MG132 for 2 hrs followed by compound addition at 0.3 uM and further incubated for 8 hrs by Western blot analysis; format: cell-based
HT-29 [25] = test: Inhibition of ERK phosphorylation in human HT-29 cells pre-incubated with MLN4924 for 2 hrs followed by compound addition at 0.3 uM and further incubated for 8 hrs by Western blot analysis; format: cell-based
HT-29 [26] = test: Inhibition of ERK phosphorylation in human HT-29 cells pre-incubated with POMA for 2 hrs followed by compound addition at 0.3 uM and further incubated for 8 hrs by Western blot analysis; format: cell-based
HT-29 [27] = test: Inhibition of ERK phosphorylation in human HT-29 cells pre-incubated with PD0325901 for 2 hrs followed by compound addition at 0.3 uM and further incubated for 8 hrs by Western blot analysis; format: cell-based
HT-29 [28] = test: Inhibition of ERK phosphorylation in human HT-29 cells at 0.3 uM and further incubated for 8 hrs by Western blot analysis
SK-MEL-28 [29] = test: Antiproliferative activity against human SK-MEL-28 cells incubated for 3 days by WST8 assay; format: functional; details: SK-MEL-28, 72 h, time 3 day
HT-29 [30] = test: Antiproliferative activity against human HT-29 cells incubated for 3 days by WST8 assay; format: functional; details: HT-29, 72 h, time 3 day
SU-DHL-1 [31] = test: Antiproliferative activity against human SU-DHL-1 cells incubated for 3 days by WST8 assay; format: functional; details: SU-DHL-1, 72 h, time 3 day

For `Cc1ncsc1-c1ccc([C@H](C)NC(=O)[C@@H]2C[C@@H](O)CN2C(=O)[C@@H](NC(=O)CCCCCCCCCCN(C)CCCONC(=O)c2ccc(F)c(F)c2Nc2ccc(I)cc2F)C(C)(C)C)cc1`, the inhibition (HT-29 [1]) was “Active”, the inhibition (HT-29 [2]) was “inactive” and the inhibition (HT-29 [3]) was “inactive”. For the same molecule, the Activity (NCI-H3122 [4]) was “Active”, the Activity [5] was “Non-Toxic” and the inhibition (SK-MEL-28 [6]) was “Active”. For the same molecule, the Activity [7] was “Non-Toxic”, the inhibition (NCI-H3122 [8]) was “Active” and the Drug uptake [9] was “Active”. For the same molecule, the inhibition (HT-29 [10]) was “Dose-dependent effect”, the inhibition (HT-29 [11]) was “inactive” and the inhibition (HT-29 [12]) was “inactive”. The Activity [13] was “Non-Toxic”, the inhibition (SU-DHL-1 [14]) was “Active” and the inhibition (HT-29 [15]) was “Active”.
For `Cc1ncsc1-c1ccc([C@H](C)NC(=O)[C@@H]2C[C@@H](O)CN2C(=O)[C@@H](NC(=O)CCCCCCCCCCCNCCCCONC(=O)c2ccc(F)c(F)c2Nc2ccc(I)cc2F)C(C)(C)C)cc1`, the inhibition (HT-29 [1]) was “Active”, the inhibition (HT-29 [2]) was “inactive” and the inhibition (HT-29 [3]) was “inactive”. The Activity (NCI-H3122 [4]) was “Active”, the Activity [5] was “Non-Toxic” and the inhibition (SK-MEL-28 [6]) was “Active”. The Activity (HT-29 [16]) was “Active”, the Activity [7] was “Non-Toxic” and the inhibition (NCI-H3122 [8]) was “Active”. For the same molecule, the Drug uptake [9] was “Active”, the Activity (HT-29 [17]) was “Active” and the inhibition (HT-29 [10]) was “Dose-dependent effect”. For the same molecule, the Activity (SK-MEL-28 [18]) was “Active”, the inhibition (HT-29 [11]) was “inactive” and the inhibition (HT-29 [12]) was “inactive”. For the same molecule, the Activity [13] was “Non-Toxic”, the Activity (SK-MEL-28 [19]) was “Active” and the inhibition (SU-DHL-1 [14]) was “Active”. For the same molecule, the inhibition (HT-29 [15]) was “Active”.
With `Cc1ncsc1-c1ccc([C@H](C)NC(=O)[C@H]2C[C@H](O)CN2C(=O)[C@@H](NC(=O)CCCCCCCCCCCNCCCCONC(=O)c2ccc(F)c(F)c2Nc2ccc(I)cc2F)C(C)(C)C)cc1` the inhibition (HT-29 [20]) was “inactive”, the inhibition (HT-29 [1]) was “inactive” and the Activity (NCI-H3122 [4]) was “inactive”. For the same molecule, the Activity (HT-29 [21]) was “inactive”, the inhibition (NCI-H3122 [8]) was “inactive” and the inhibition (SU-DHL-1 [14]) was “inactive”.
With `CN1C(=O)CCC(N2C(=O)c3ccc(NCCOCCOCCOCCOCCOCCNCCCONC(=O)c4ccc(F)c(F)c4Nc4ccc(I)cc4F)cc3C2=O)C1=O` (stereo unspecified) the inhibition (HT-29 [20]) was “inactive”, the inhibition (HT-29 [22]) was “inactive” and the Activity (HT-29 [23]) was “inactive”.
In the case of `O=C1CCC(N2C(=O)c3ccc(NCCOCCOCCOCCOCCOCCNCCCONC(=O)c4ccc(F)c(F)c4Nc4ccc(I)cc4F)cc3C2=O)C(=O)N1` (stereo unspecified), the inhibition (HT-29 [24]) was “inactive”, the inhibition (HT-29 [22]) was “Active” and the inhibition (HT-29 [25]) was “inactive”. The inhibition (HT-29 [26]) was “inactive”, the inhibition (HT-29 [10]) was “Dose-dependent effect” and the inhibition (HT-29 [27]) was “Active”. For the same molecule, the inhibition (HT-29 [28]) was “inactive”.
Molecule `Cc1ncsc1-c1ccc([C@H](C)NC(=O)[C@@H]2C[C@@H](O)CN2C(=O)[C@@H](NC(=O)CCCCCCCCCCNCCCONC(=O)c2ccc(F)c(F)c2Nc2ccc(I)cc2F)C(C)(C)C)cc1` has a GI50 (SK-MEL-28 [29]) of 83 nM and a GI50 (HT-29 [30]) of 130 nM.
In the case of `Cc1ncsc1-c1ccc([C@H](C)NC(=O)[C@H]2C[C@H](O)CN2C(=O)[C@@H](NC(=O)CCCCCCCCCCN(C)CCCONC(=O)c2ccc(F)c(F)c2Nc2ccc(I)cc2F)C(C)(C)C)cc1`, the inhibition (HT-29 [20]) was “inactive”, the inhibition (HT-29 [1]) was “inactive” and the Activity (NCI-H3122 [4]) was “inactive”. For the same molecule, the inhibition (NCI-H3122 [8]) was “inactive” and the inhibition (SU-DHL-1 [14]) was “inactive”.
In the case of `O=C1CCC(N2C(=O)c3cccc(NCCOCCOCCOCCNCCCONC(=O)c4ccc(F)c(F)c4Nc4ccc(I)cc4F)c3C2=O)C(=O)N1` (stereo unspecified), the GI50 (HT-29 [30]) was 800 nM.
With `Cc1ncsc1-c1ccc(CNC(=O)[C@@H]2C[C@@H](O)CN2C(=O)[C@@H](NC(=O)CCCCCNCCCONC(=O)c2ccc(F)c(F)c2Nc2ccc(I)cc2F)C(C)(C)C)cc1` the GI50 (HT-29 [30]) was 2100 nM.
With `Cc1ncsc1-c1ccc([C@H](C)NC(=O)[C@@H]2C[C@@H](O)CN2C(=O)[C@@H](NC(=O)COCCOCCOCCNC(=O)CCc2ccc(S(=O)(=O)Nc3cc(C)c(=O)n(C)c3Nc3ccc(I)cc3F)cc2)C(C)(C)C)cc1` the GI50 (SU-DHL-1 [31]) was 2400 nM.
For `Cc1ncsc1-c1ccc(CNC(=O)[C@@H]2C[C@@H](O)CN2C(=O)[C@@H](NC(=O)CCCCCCCNCCCONC(=O)c2ccc(F)c(F)c2Nc2ccc(I)cc2F)C(C)(C)C)cc1`, the GI50 (HT-29 [30]) was 500 nM.
